PPC-1+TRAIL kill = compounds killing PPC-1 cancer cells with TRAIL present, primary screen, TRAIL potentiator project, ATPLite luminescence, uHTS; PPC-1 cells + TRAIL, ATPLite viability luminescence; cell killing (% activity), % at 4 µM or 5 µM; hit rate 0.41% among 220,000;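 active = cell killing above 50% in the first pass at 4 µM, then a duplicate retest at 5 µM averaging 50% or more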;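 also: plate controls were cells with TRAIL plus DMSO for no effect and medium-only wells lacking cells for full effect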
APP 5'UTR act = activators of APP 5'UTR luciferase reporter, primary screen, SH-SY5Y cells; activation, % at 2 µM; AID 1276, 2008; SH-SY5Y APP 5'UTR luciferase reporter, luminescence; zero percent = DMSO vehicle wells; hit rate 1% among 190,000;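 active = activation above a set limit, based on mean plus 3 SD of controls, cut at about 140% in these data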
TRAIL sens C8 = viability loss with TRAIL in NB7+C8 cells, primary screen, TRAIL sensitizer project, cell-based, ATPlite luminescence | inhibition (viability loss, TRAIL sensitization), % at 10 µM | hit rate 1% among 360,000 | AID 624354, 2012;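 active = compounds causing at least 50% loss of cell viability in the single-dose screen, relative to plate controls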
FLuc stim CS = FLuc activators, initial screening, artefact control for FLuc-dependent activation tests, biochemical, ATPlite luminescence; Luciferin 4-monooxygenase (Photinus pyralis), P08659; ATPlite luciferase biochemical, 10 min; 0 = ATP-free wells, 1 = DMSO control; activation factor at 10 µM; 200,000 tested, under 10 active; AID 1027, 2008;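 active = luciferase activation factor, scaled between plate controls, of at least 2 with compound at 10 µM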
Target sequence (P08659 whole entry, looked up): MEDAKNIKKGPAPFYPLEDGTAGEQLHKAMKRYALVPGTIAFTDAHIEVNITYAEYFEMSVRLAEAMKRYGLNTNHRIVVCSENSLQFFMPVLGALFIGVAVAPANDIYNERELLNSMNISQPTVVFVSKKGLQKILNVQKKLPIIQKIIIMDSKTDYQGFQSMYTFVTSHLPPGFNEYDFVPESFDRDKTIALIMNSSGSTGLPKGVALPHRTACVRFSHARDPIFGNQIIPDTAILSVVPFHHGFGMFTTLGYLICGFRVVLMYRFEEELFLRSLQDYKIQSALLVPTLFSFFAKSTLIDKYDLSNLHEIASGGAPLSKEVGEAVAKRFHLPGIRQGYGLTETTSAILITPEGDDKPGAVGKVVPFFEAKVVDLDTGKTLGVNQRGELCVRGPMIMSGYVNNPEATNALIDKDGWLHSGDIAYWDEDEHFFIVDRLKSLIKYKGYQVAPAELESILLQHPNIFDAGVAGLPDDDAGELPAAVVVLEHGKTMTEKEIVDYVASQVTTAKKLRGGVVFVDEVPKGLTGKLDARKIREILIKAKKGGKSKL
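Assay system: Luciferase/luciferin reagent mix; Medium: PBS as buffer for the ATP substrate; Dosing: test compounds dosed from 2 mM stocks in 100% DMSO; Times: 10 min, room temperature; Signal: luminescence from luciferase reaction; Read-out: luciferase activation; Controls: No-ATP low control, compound-free enzyme-plus-ATP high control.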
NF-kB expr up = activators of NF-kB expression in neurons, primary screen, cell-based, HTS; human neuronal cells, NF-kB reporter expression; stronger effect = higher value; hit rate 1.6% among 190,000; fold change at 12.5 µM; in the data active = fold change above about 3.3
FLuc inhib CS = firefly luciferase enzyme inhibitors, primary screen, artefact control for luciferase-based inhibitor screens, biochemical, luminescence, ATPLite. Luciferin 4-monooxygenase (Photinus pyralis), P08659. 10 min. inhibition, % at 10 µM. hit rate 1.5% among 200,000. AID 1006, 2008;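 active = inhibition above about 50% when tested at 10 µM, limit read from the data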
Active calls of the source: *; x = no result shown. Compounds with a hit are over-represented: about 2.2% of the library has one in this group of screens.

SMILES	PPC-1+TRAIL kill	APP 5'UTR act	TRAIL sens C8	FLuc stim CS	NF-kB expr up	FLuc inhib CS
CCNC(=S)N/N=C/c1cc(C)n(-c2ccc(Cl)cc2)c1C	18.7	19.6	7.0	0.9	1.02	8.4
Clc1nc(-c2ccccn2)nc2scc(-c3ccccc3)c12	71.5*	113.2	46.1	0	3.31*	96.6*
O=C1NC[C@H](Cc2ccccc2)N(C[C@@H]2CCCN2C[C@H](Cc2ccccc2)N2C[C@H](Cc3ccccc3)N(CCc3ccccc3)C(=O)C2=O)C1=O	x	x	1.5	x	x	x
CN(C)c1ccc(C(=S)NC2CCCCC2)cc1	17.1	83.4	10.8	0.7	3.35*	31.7
O=C(N/N=C/c1ccccn1)c1ccc([N+](=O)[O-])cc1	12.1	15.9	-4.4	0.3	1.49	66.8*
CCCC(=O)N1CCC1(C)C(=O)Nc1cccc(F)c1 (centres undefined)	x	x	-9.6	x	x	x
c1ccc(-c2nc3ccccc3o2)nc1	2.7	48.0	5.1	0.7	1.35	31.3
COc1c(Cl)cnn(-c2ccc(C)cc2)c1=O	19.4	-13.2	7.7	1	1.24	0.8
CCOC(=O)c1c(CSC(=N)N)n(-c2ccc(C)cc2)c2cc(Br)c(OC(C)=O)cc12	17.7	5.2	93.0*	1.1	1.8	-8.8
CCOC(=O)CC1(C)Sc2ccccc2N1S(=O)(=O)c1ccc(C)cc1 (centres undefined)	x	x	-0.9	x	x	x
Cc1ccc(C(C#N)=Cc2ccc3c(c2)OCO3)cc1	x	x	56.0*	x	x	x
COc1ccc(/C=C2\CCC(C3CCCC3)C2=O)cc1 (centres undefined)	x	x	-1.0	x	x	x
CCNC(=O)C1(C)CCCN(Cc2noc(-c3c(C)noc3C)n2)C1 (centres undefined)	x	x	6.6	x	x	x
O=C(c1cccc(COc2ccc(Cl)cc2Cl)c1)N1CCN(c2ccccn2)CC1	5.9	172.8*	9.4	1	1.94	2.5
CC(/C=N/Nc1nc2ccccc2[nH]1)=C\c1ccccc1	18.6	172.4*	38.2	0.3	8.6*	72.0*
COc1ccccc1Nc1ccc(C(=O)NCc2cccs2)cn1	20.1	-1.6	-3.5	1	2.24	4.6
CCC(=O)Nc1ccc2c(c1)OC[C@@H](C)N(Cc1ccccc1F)C[C@@H](C)[C@@H](OC)CN(C)C2=O	x	x	-1.1	x	x	x
COCCCn1c(=O)c2ccccc2n(CC(=O)NCCC2=CCCCC2)c1=O	x	x	9.7	x	x	x
Cc1cc2nc(-c3cccc(Br)c3)c(CC3CCCCC3)n2c(C)c1Br	x	x	9.8	x	x	x
Cc1ccc(-c2cc(C(=O)n3cnc4ccccc43)c3ccccc3n2)cc1C	47.9	12.2	66.7*	0.3	1.54	68.8*
O=C(/C=C/c1ccccc1Cl)Nc1cccc(S(=O)(=O)NC2=NCCCCC2)c1	35.5	44.2	41.4	0.3	0.91	71.3*
CC(C)CSCC1OC(n2cnc3c(N)nccc32)C(O)C1O (centres undefined)	x	x	1.5	x	x	x
Cc1ccccc1-c1nnc(-c2ccccc2C)o1	15.7	21.2	7.1	0.8	3.71*	20.8
Cc1ccc(NC(=O)Cn2c(O)c(N=NC(=O)c3cc4ccccc4cc3O)c3ccccc32)cc1	5.0	-3.6	69.5*	0.9	1.07	14.0
C=Cc1ccc(Cn2c(C)c(C(=O)NCc3ccc(Cl)c(Cl)c3)sc2=O)cc1	x	x	54.0*	x	x	x
SMILES	PPC-1+TRAIL kill	APP 5'UTR act	TRAIL sens C8	FLuc stim CS	NF-kB expr up	FLuc inhib CS
O=C(O)/C=C/c1ccc([N+](=O)[O-])o1	8.6	-18.0	-4.3	1.1	1.18	-5.3
Cc1ccc(C(=O)COC(=O)c2cccc(NC(=O)c3ccc([N+](=O)[O-])cc3[N+](=O)[O-])c2)cc1	33.2	163.5*	18.4	0	3.02	96.0*
COc1ccccc1/C=N/NC(=Nc1ccc(C)cc1)c1nc2ccccc2s1	36.0	21.6	x	1	0.63	2.3
CCCC(=O)N1CCC1(C)C(=O)Nc1ncc(C(=O)OC)s1 (centres undefined)	x	x	3.9	x	x	x
COc1ccc(C(=O)Nc2nnc(-c3cccs3)s2)cc1	9.9	46.7	20.7	0.9	3.34*	8.8
CCOC(=O)/C(C#N)=C\c1cc(C)n(-c2ccccc2)c1C	38.2	135.5*	43.0	0.2	0.62	75.8*
Nc1nc(-c2ccccn2)nc(N)c1Cc1ccccc1F	0.1	33.1	29.0	0.4	1.71	57.0*
O=C(NC(=S)Nc1ccc2c(c1)OCO2)c1ccccc1	15.9	170.0*	11.0	0.5	7.28*	47.4
CSc1ccc(CN2CCC2(C)C(=O)NCc2ccc3c(c2)OCO3)cc1 (centres undefined)	x	x	2.6	x	x	x
CN(C)c1ccc(N=C/C=C2\N(C)c3ccccc3C2(C)C)cc1	27.6	142.8*	-0.6	1	1.01	4.1
COc1ccc2nc(Cl)c(C=O)c(N3CCOCC3)c2c1	x	x	-4.3	x	x	x
CCOc1ccc(N/C(C)=C\C(=O)c2ccc3c(c2)OCCO3)cc1	20.3	36.0	11.8	0.9	3.37*	13.2
COc1cccc(-c2cnc3c(NC(C)=O)cc(-c4ccsc4)cn23)c1	x	x	-10.6	x	x	x
O=C(N/N=C/C=C/c1ccccc1)c1cccs1	24.0	77.8	0.6	0.7	3.55*	32.3
O=C(/C=C/c1cccc(F)c1)OCC(=O)N1CCCc2ccccc21	x	x	-8.7	x	x	x
O=C(N/N=C/C(Br)=C/c1ccccc1)c1cccs1	14.8	146.7*	23.0	0.5	7.5*	46.4
Cc1cccc(/C=C\c2nc3ccccc3c(=O)[nH]2)c1	37.8	157.7*	58.0*	0.3	1.2	72.8*
Cc1ccc2c(CN3CCN(c4ccccc4)CC3)cc(=O)oc2c1	x	x	11.0	x	x	x
Cc1cc(N2CCN(c3ccccc3)CC2)n2ncnc2n1	6.3	26.1	-12.7	1.1	1.04	-5.3
CC(C)NC(=O)C1(C)CCN1Cc1ccc(Cl)cc1 (centres undefined)	x	x	-1.1	x	x	x
Cc1c(N(C(=O)Cc2cccs2)C2(C(=O)NC3CCCC3)CCCCC2)c(=O)n(-c2ccccc2)n1C	2.2	9.0	-4.9	1	4.13*	-4.8
O=C(NC1CCCCC1)c1cccc(NC(=O)c2ccccc2Cl)c1	x	x	-1.5	x	x	x
COc1cccc(N/C=C/c2onc(C)c2[N+](=O)[O-])c1	6.3	145.5*	2.4	1	1.5	-1.9
Cc1ccc(-n2cnc3cc(NCc4cccs4)ccc32)cc1	26.8	21.1	17.9	0.9	1.45	9.4
O=C1C(=Cc2ccccc2O)SC(=S)N1CCCN1CCOCC1	x	x	14.8	x	x	x
Clc1ccc(-c2cccs2)nn1	-1.8	25.1	0.5	1	1.27	-2.8
O=C(CSc1ccccn1)Nc1nonc1[N+](=O)[O-]	x	x	53.5*	x	x	x

Screens from PubChem.
